Measured values gathered from unrelated publications.
UGT2B7: UDP-glucuronosyltransferase 2B7 (UGT2B7, Homo sapiens, UniProt P16662)

Compound	tested on	test	system	setting	measurement	value
Cc1ncc2n1-c1ccc(Cl)cc1C(c1ccccc1F)=NC2	–	–	human, plasma	oral, 2 mg, single dose	Tmax	0.67 h
O=C(O)c1cn(Cc2ccc(F)cc2)c2ccccc12	UGT2B7	enzyme activity, substrate	–	–	Km	61.5 µM
O=C1[O][Pt]2([NH][C@@H]3CCCC[C@H]3[NH]2)[O]C1=O (relative stereo)	–	–	cynomolgus monkey, plasma	oral, 10 mg/kg	MRT	19.7 h
CSCC[C@H](NC(=O)COCCOCCNC(=O)COCCOCCNC(=O)CC[C@H](NC(=O)CCCCCCCCCCCCCCCCC(=O)O)C(=O)O)C(=O)N[C@H]1CSSC[C@@H](C(=O)NCC(=O)N[C@@H](CO)C(=O)NCC(=O)N[C@@H](CO)C(=O)N[C@@H](CC(=O)O)C(=O)N[C@@H](Cc2ccc(O)cc2)C(=O)N[C@@H](CCCCN)C(=O)N[C@@H](CC(=O)O)C(=O)N[C@@H](CC(=O)O)C(=O)N[C@@H](CC(=O)O)C(=O)N[C@@H](CC(=O)O)C(=O)N[C@@H](CCCCN)C(N)=O)NC(=O)[C@H](Cc2ccccc2)NC(=O)[C@@H]2CCCN2C(=O)[C@H](Cc2c[nH]c3ccccc23)NC(=O)[C@H](CC(C)C)NC(=O)[C@H](CCSC)NC(=O)[C@H](Cc2c[nH]cn2)NC(=O)[C@H](Cc2ccccc2)NC(=O)[C@H](Cc2c[nH]cn2)NC(=O)[C@H]([C@@H](C)O)NC(=O)[C@H](Cc2ccccc2)NC1=O	–	–	male Sprague-Dawley rat, plasma	intravenous	MRT	13.7 h
C[C@@H](c1ccc2nccn2c1)n1nnc2ncc(-c3cnn(C)c3)nc21	–	–	human, plasma	oral, 600 mg	Tmax	4 h
Cc1ncc2n1-c1ccc(Cl)cc1C(c1ccccc1F)=NC2	–	–	human, plasma	intravenous, 3 µg, single dose	Tmax	0.0333 h
CC(Cc1ccccc1)NCCn1cnc2c1c(=O)n(C)c(=O)n2C (centres unmarked)	Voltage-gated inwardly rectifying potassium channel KCNH2 (KCNH2, Homo sapiens, UniProt Q12809)	ligand displacement, radioligand	–	10 µM	inhibition	-4%
C=C1CCC2C(C)(CO)C(=O)CCC2(C)C1C=CC1=CCOC1=O (centres unmarked)	UGT2B7	enzyme activity, inhibitor	–	–	Ki	13.7 µM
CC(=C/C=C/C(C)=C/C(=O)O)/C=C1\CCCc2ccccc21	–	–	human, plasma	oral, 20 mg, single dose, fasted, healthy volunteers	Tmax	2.88 h
N=C(N)NCCC[C@@H](NC(=O)[C@@H](N)Cc1ccccc1)C(=O)N[C@@H](Cc1ccccc1)C(=O)N[C@@H](CCCCN)C(N)=O	–	–	human, plasma	subcutaneous, 15 mg, patients	Tmax	0.75 h
COc1ccc(C[C@@H]2NC(=O)[C@H]([C@@H](C)O)NC(=O)[C@@H]3[C@@H]4CCN3C(=O)[C@@H]3Cc5cn(c6ccc(F)cc56)CCCCCCN(Cc5ccc(cc5)CCNC(=O)[C@]5(C)CCCN5C2=O)C(=O)CCC(=O)N[C@@H](C)C(=O)N[C@H](CNC(=O)CCCCC[N+](C)(C)C)C(=O)N[C@@H](Cc2cccc(c2)CNC(=O)CO4)C(=O)N3)cc1	–	–	human, plasma	oral, 200 mg, single dose	Tmax	14.5 h
C=C1CC[C@@H]2[C@](C)(CO)[C@H](O)CC[C@@]2(C)[C@@H]1/C=C/C1=CCOC1=O	UGT2B7	enzyme activity, inhibitor	–	–	Ki	6.9 µM
CN(C)CCc1c[nH]c2ccccc12	–	–	human, plasma	intravenous, 9 mg, healthy volunteers, infusion	Tmax	0.16 h
Cl.Cl.O=C(CCN1CCCCC1)c1ccc(-c2ccc(C(=O)CCN3CCCCC3)cc2)cc1	–	–	Sprague-Dawley rat, plasma	oral, 100 mg/kg	MRT(0-t)	12.2 h
